Compound activity deposited in PubChem BioAssay by Broad Institute.
PGC1a acetyl inh: lowers PGC1a acetylation signal in U2OS cells; AlphaScreen anti-acetyl-lysine; with virally co-expressed GCN5 acetyltransferase; inhibition, % at 15.6 µM; 350,000 tested, 0.17% active;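 active = every replicate shows inhibition of at least 40%; inconclusive = mean inhibition at least 40% but some replicate below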;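 also: 0% = neutral control wells and 100% = positive control wells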
DENV2 CPE rescue: protects cells from dengue virus 2 cytopathic effect. CPE inhibition, % at 9.99 µM. 350,000 tested, 1.7% active. DENV2-infected cells, cytopathic effect rescue, plate reader; in the data active = CPE inhibition above about 20%, passing the limit was not always enough; inconclusive = no clear call, values can overlap the other calls; tested in BHK-21 cells;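 also: 0% = median of neutral control wells and 100% = median of positive control wells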
PglD inh: inhibitors of Campylobacter jejuni PglD acetyltransferase | inhibition, % at 12.5 µM | purified PglD enzyme, DTNB colorimetric CoA detection | 360,000 tested, 0.098% active; in the data active = inhibition above about 16%, passing the limit was not always enough; inconclusive = no clear call, values can overlap the other calls
Ecoli rRNA inh: inhibits bacterial ribosomal RNA function over humanized ribosomes; E. coli WT GFP vs humanized-ribosome RFP mutants, fluorescence, 24 h; active compounds read low; DMSO median 0, no signal -100; GFP signal change (wild-type ribosome), % (no concentration beside the values); 350,000 tested, 1.6% active;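 active = significant combined selectivity score with lowered wild-type GFP, culture density cut under 30%, mutant RFP and density less affected; inactive = any of these conditions unmet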
Env fusion inh: blocks HIV Env-driven cell-cell fusion | HeLa-JRFL Env/CEM21 cell fusion, luciferase | inhibition, % at 12.3 µM | 360,000 tested, 1.1% active;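 active = mean replicate inhibition score of at least 50 and every replicate individually at or above 50; inconclusive = only one of the two criteria met; inactive = mean below 50 and not all replicates reaching 50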;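 also: 0% = plate neutral controls and 100% = maraviroc near 300 nM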
FN deposition inh: fibronectin deposition inhibition; AH1F fibroblasts, Alexa488-fibronectin deposition fluorescence, overnight; inhibition, % at 12.6 µM; 350,000 tested, 0.086% active; AID 743247;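 active = mean inhibition across replicates of 30% or more, regardless of how many single replicates reach that level; inconclusive = mean under 30% yet at least half of replicates reach 30%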;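 also: positive control wells lacked labelled fibronectin entirely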
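Material: AH1F fibroblast monolayer depositing Alexa488-labelled fibronectin into matrix | Input: 10000 AH1F cells/well | Medium: DMEM plus 2% serum, read in PBS | Reagent: Alexa488-fibronectin, 24 nM final in well | Compound dosing: One dose per compound, pinned | Schedule: 1 h adhesion, overnight exposure | Measured by: Fluorescence at 485 nm excitation, 525 nm emission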
* hit, by the source's call; ? = inconclusive; . = not tested or not shown; ! = not confirmed by another sample; [ ] = dose if it differs, or a comment. Hits are enriched below; roughly 3.5% of the tested compounds scored in any of these assays.

SMILES | PGC1a acetyl inh | DENV2 CPE rescue | PglD inh | Ecoli rRNA inh | Env fusion inh | FN deposition inh
CCCc1c(C(=O)Nc2ccc(OC)cc2)cnn1-c1ccccc1 | 4 | ? | 3 | -24* | 18 | 0
C[C@@H]1CCCCO[C@H](CN(C)C(=O)Cc2ccccc2)[C@H](C)CN([C@@H](C)CO)C(=O)c2cc(NS(=O)(=O)c3ccc(Cl)cc3)ccc2O1 | 2 | 6 | 6 | -3 | -14[16.7 µM] | 2
CO[C@@H]1CN(C)C(=O)c2ccc(NC(=O)c3cnccn3)cc2OC[C@H](C)NC[C@@H]1C | 0 | 10 | 1 | 3 | 4[16.7 µM] | -9
C[C@@H]1CN([C@H](C)CO)C(=O)c2cc(NC(=O)Nc3ccc(C(F)(F)F)cc3)ccc2O[C@@H]1CN(C)Cc1ccncc1 | 6 | 57* | 1 | -12 | . | .
CO[C@H]1/C=C/O[C@@]2(C)Oc3c(C)c(O)c4c(O)c(c5c(c4c3C2=O)NC2(CCN(CC(C)C)CC2)N=5)=NC(=O)/C(C)=C\C=C\[C@H](C)[C@H](O)[C@@H](C)[C@@H](O)[C@@H](C)[C@H](OC(C)=O)[C@@H]1C | -5 | 110* | -2 | -58 | . | .
COCCNC(=S)N1CCN(c2nc(-c3ccc(F)cc3)cs2)CC1 | -1 | 3 | -17 | -18 | 30 | 7
CC(C)(C)c1cccc(C2(O)C(=O)c3ccccc3C2=O)c1O | 2 | 0 | . | -38* | 4 | -1
O=C1Nc2ccc(Br)cc2/C1=N\N=C\C1=C(N2CCOCC2)C(=C/c2ccccc2)/CC1 | -1 | -3 | -2 | 3 | 11 | 2
O=C(Nc1cccc(OC(F)(F)F)c1)C1Cc2c(-c3ccccc3Oc3ccccc3)ccnc2O1 (stereo not given) | . | -2 | 0 | 6 | 59* | .
N#Cc1c(Cl)nsc1NC(=O)c1ccccc1 | . | -2 | . | -44 | 60* | -2
CCN(CC)C(=O)CSc1n[nH]c(=O)n1CCc1ccccc1 | -1 | 1 | 1 | 9 | -7 | 0
COC(=O)[C@@H]1[C@H](CCc2ccccc2)NC(=O)N(Cc2ccccc2)[C@@H]1C | . | 68* | 3 | 4 | 14 | -3
O=C1C=CC(=O)N1CCCCCCN1C(=O)C=CC1=O | . | . | . | . | -15 | 48*
CCCCCOc1ccc(NC(=O)c2cc(SC)ccc2Cl)cc1 | 0 | . | -5 | . | -3 | 4
COc1ccc(C(CC(=O)Nc2ccccn2)N2Cc3ccccc3C2=O)cc1 (stereo not given) | 76* | 3 | 6 | -3 | 9 | -4
O=C(Nc1ccccc1)N1CCCCN2[C@H](CO)[C@@H](c3ccc(Br)cc3)[C@@H]2C1 | -17 | -8 | 1 | -10 | . | .
C=Cc1ccc(Cn2c(C)c(C(=O)NCc3cccc(C(F)(F)F)c3)sc2=O)cc1 | . | 57* | -4 | -5 | 12 | -1
CC[n+]1c(/C=C/c2ccc(OC(C)=O)c(OC)c2)ccc2ccccc21 | 10 | 0 | 12 | -14* | -21 | -2
C[C@@H]1CN([C@@H](C)CO)C(=O)c2cccc(NS(=O)(=O)c3ccc(F)cc3)c2O[C@@H]1CN(C)Cc1ccc(C(=O)Nc2ccccc2N)cc1 | -42 | -7 | 12 | -6 | -70[16.7 µM] | .
O=C(c1cccnc1)N1C[C@H]2[C@@H](c3ccccc31)[C@@H](CO)N2C(=O)C1CC1 | 6 | 13 | 5 | 2 | . | 2
COc1ccc(S(=O)(=O)Nc2ccc3c(c2)CC(=O)N([C@@H](C)CO)C[C@H](C)[C@H](CN(C)S(=O)(=O)c2c(C)noc2C)O3)cc1 | -2 | -1 | -3 | 2 | 12[16.7 µM] | -15
CCOC(=O)N1CCN(c2nc3ccccc3n3cnnc23)CC1 | -2 | -5 | . | -17* | -7 | -3
C=C1CCN([C@@H](Cc2ccccc2)C(=O)Nc2ccc(OC)cc2)S(=O)(=O)c2ccccc21 | -8 | ? | 1 | -8 | 105* | 1
CC(C)C[C@H]1CN([C@@H](Cc2ccc(O)cc2)CN2CCC[C@H]2CN2C(=O)C(=O)NC[C@@H]2Cc2ccccc2)C(=O)C(=O)N1CCc1ccccc1 | . | -11 | . | -33 | 5 | 2
Cc1n(Cc2ccccc2)c2ccccc2[n+]1Cc1ccccc1 | 0 | -2 | 1 | -34* | -8 | 7
SMILES | PGC1a acetyl inh | DENV2 CPE rescue | PglD inh | Ecoli rRNA inh | Env fusion inh | FN deposition inh
CC(C)NC(=O)N(C)C[C@H]1OCCCC[C@H](C)Oc2ccc(NC(=O)Nc3ccc(F)cc3)cc2C(=O)N([C@@H](C)CO)C[C@H]1C | -6 | 56* | 3 | 1 | 12[16.7 µM] | .
CCOc1ccc(N2CC(C(=O)Nc3ccc(S(=O)(=O)N4CCCC4)cc3)CC2=O)cc1 (stereo not given) | . | 3 | 1 | 2 | -4 | -10
O=C(O)CSc1nc2ccccc2n1Cc1ccccc1 | 3 | -3 | 3 | -7 | 1 | 0
CCCN1[C@@H]2Cn3c(ccc(-c4cccnc4)c3=O)[C@H]1[C@@H](C(=O)NC1CCC1)[C@@H]2CO | . | 2 | -2 | 2 | . | .
O=C(O)CSc1ccn(Cc2ccccc2)c1 | -2 | 51* | -1 | 3 | -10 | -3
CCOC(=O)C1=CCN(S(=O)(=O)c2ccc(C)cc2)[C@H]1c1ccccc1Cl | -46 | -1 | -3 | -29* | 23 | -10
Cc1ccccc1Nc1nc(N)nc(COC(=O)c2cccc(S(=O)(=O)N(C)C)c2)n1 | -5 | -1 | -6 | -17* | -10 | 0
CCC(=O)N1[C@@H]2c3ccc(-c4cccc(F)c4)c(=O)n3C[C@@H]2[C@@H](CO)[C@@H]1C(=O)OC | 2 | 76* | 2 | 4 | . | .
COc1ccc(S(=O)(=O)N(C)C[C@H]2Oc3ccc(N(C)C)cc3CC(=O)N([C@H](C)CO)C[C@H]2C)cc1 | -6 | -15 | 9 | -2 | 5[16.7 µM] | 10
CN1CCN(c2ccccc2NC(=O)C(Cc2ccccc2)n2cccc2)CC1 (stereo not given) | . | -8 | -3 | 0 | 77* | 2
O=C(Nc1ccc(F)cc1)N[C@H]1CC[C@H](CCNS(=O)(=O)c2cccc(Cl)c2)O[C@@H]1CO | 3 | -10 | 1 | -17*! | ? | -7
